# According to ChEMBL document CHEMBL2157889, “Design, synthesis and biological evaluation of heterocyclic azoles derivatives containing pyrazine moiety as potential telomerase inhibitors” (Bioorg Med Chem, 2012):
# Columns and labels:
# HeLa = test: Antiproliferative activity against human HeLa cells after 48 hrs by MTT method; assay type: functional, cell-based
# [1] = target: Telomerase reverse transcriptase (Homo sapiens, UniProt O14746); test: Inhibition of telomerase in human HepG2 cells after 24 hrs by TRAP-PCR-ELISA assay; assay type: cell-based
# Sequence of Telomerase reverse transcriptase (O14746 whole entry): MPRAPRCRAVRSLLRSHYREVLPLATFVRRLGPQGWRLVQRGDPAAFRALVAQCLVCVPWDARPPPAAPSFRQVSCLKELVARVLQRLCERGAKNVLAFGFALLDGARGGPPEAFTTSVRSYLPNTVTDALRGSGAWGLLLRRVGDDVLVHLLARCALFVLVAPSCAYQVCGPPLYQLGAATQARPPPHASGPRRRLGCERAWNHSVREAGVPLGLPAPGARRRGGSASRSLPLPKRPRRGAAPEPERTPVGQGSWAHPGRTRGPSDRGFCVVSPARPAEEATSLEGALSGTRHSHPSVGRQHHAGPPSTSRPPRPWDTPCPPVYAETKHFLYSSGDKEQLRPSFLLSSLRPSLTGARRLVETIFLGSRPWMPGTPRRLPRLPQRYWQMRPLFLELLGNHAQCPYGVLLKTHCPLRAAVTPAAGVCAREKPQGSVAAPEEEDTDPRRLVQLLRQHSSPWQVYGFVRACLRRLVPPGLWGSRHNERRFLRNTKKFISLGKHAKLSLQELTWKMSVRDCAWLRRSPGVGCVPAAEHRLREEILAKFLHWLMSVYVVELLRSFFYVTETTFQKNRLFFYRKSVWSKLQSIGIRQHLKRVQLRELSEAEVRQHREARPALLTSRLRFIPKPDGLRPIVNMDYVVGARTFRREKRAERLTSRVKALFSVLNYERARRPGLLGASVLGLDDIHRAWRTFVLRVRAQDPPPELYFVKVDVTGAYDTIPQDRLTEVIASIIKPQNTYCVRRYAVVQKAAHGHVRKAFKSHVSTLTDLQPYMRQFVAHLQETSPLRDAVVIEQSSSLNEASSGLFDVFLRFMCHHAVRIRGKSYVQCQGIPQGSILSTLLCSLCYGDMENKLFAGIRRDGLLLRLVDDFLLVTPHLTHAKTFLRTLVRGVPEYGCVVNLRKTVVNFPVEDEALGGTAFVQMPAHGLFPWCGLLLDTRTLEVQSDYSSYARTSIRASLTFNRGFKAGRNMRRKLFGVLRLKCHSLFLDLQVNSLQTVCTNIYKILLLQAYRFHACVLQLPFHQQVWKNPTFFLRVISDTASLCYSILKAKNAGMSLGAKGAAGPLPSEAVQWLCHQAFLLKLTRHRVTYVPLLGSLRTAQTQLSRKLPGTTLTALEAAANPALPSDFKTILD
# Method in brief: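 Cells in serum/penicillin/streptomycin medium (37 °C, 5% CO₂) were seeded at 5×10⁴ per T25 flask and allowed to adhere. After 24 h treatment, cells were lysed in RIPA buffer on ice for 30 min and spun at 12,000 g for 20 min at 4 °C. For the kit-based TRAP-PCR-ELISA, PCR ran 94 °C 120 s, then 35 cycles of 94/50/72 °C. Product was hybridised to a DIG probe, captured via biotin-streptavidin, detected with peroxidase anti-DIG, and read at 490 nm.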
# BGC-823 = test: Antiproliferative activity against human BGC823 cells after 48 hrs by MTT method; assay type: functional, cell-based; settings: BGC-823, 48 h
# Method in brief: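 MTT assay. Cells were seeded at 10⁴ per well and held 24 h at 37 °C with 5% CO₂. […] After 48 h, 5 mg/mL MTT in PBS was added for 4 h. Formazan was dissolved in DMSO and absorbance read at 490 nm.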
# [2] = Antiproliferative activity against human SW1116 cells after 48 hrs by MTT method; assay type: functional, cell-based; settings: SW 1116, 48 h
# HepG2 [3] = test: Antiproliferative activity against human HepG2 cells after 48 hrs by MTT method; assay type: functional, cell-based; settings: HepG2, 48 h
# HepG2 [4] = test: Induction of apoptosis in human HepG2 cells assessed as necrotic cells at 0.25 uM after 24 hrs by annexin VeFITC/PI-based flow cytometry (reference value: 0.7 %); assay type: functional
# HepG2 [5] = test: Induction of apoptosis in human HepG2 cells assessed as necrotic cells at 2 uM after 24 hrs by annexin VeFITC/PI-based flow cytometry (reference value: 0.7 %); assay type: functional
# HepG2 [6] = test: Induction of apoptosis in human HepG2 cells assessed as late apoptotic cells at 0.5 uM after 24 hrs by annexin VeFITC/PI-based flow cytometry (reference value: 6.84 %); assay type: functional
# HepG2 [7] = test: Induction of apoptosis in human HepG2 cells assessed as late apoptotic cells at 2 uM after 24 hrs by annexin VeFITC/PI-based flow cytometry (reference value: 6.84 %); assay type: functional
# HepG2 [8] = test: Induction of apoptosis in human HepG2 cells assessed as necrotic cells at 0.5 uM after 24 hrs by annexin VeFITC/PI-based flow cytometry (reference value: 0.7 %); assay type: functional
# HepG2 [9] = test: Induction of apoptosis in human HepG2 cells assessed as viable cells at 2 uM after 24 hrs by annexin VeFITC/PI-based flow cytometry (reference value: 89.18 %); assay type: functional; settings: HepG2, 24 h, read-out: Activity
# HepG2 [10] = test: Induction of apoptosis in human HepG2 cells assessed as late apoptotic cells at 0.25 uM after 24 hrs by annexin VeFITC/PI-based flow cytometry (reference value: 6.84 %); assay type: functional
# HepG2 [11] = test: Induction of apoptosis in human HepG2 cells assessed as early apoptotic cells at 2 uM after 24 hrs by annexin VeFITC/PI-based flow cytometry (reference value: 3.28 %); assay type: functional
# HepG2 [12] = test: Induction of apoptosis in human HepG2 cells assessed as viable cells at 1 uM after 24 hrs by annexin VeFITC/PI-based flow cytometry (reference value: 89.18 %); assay type: functional; settings: HepG2, 24 h, read-out: Activity
# HepG2 [13] = test: Induction of apoptosis in human HepG2 cells assessed as necrotic cells at 1 uM after 24 hrs by annexin VeFITC/PI-based flow cytometry (reference value: 0.7 %); assay type: functional
# HepG2 [14] = test: Induction of apoptosis in human HepG2 cells assessed as viable cells at 0.25 uM after 24 hrs by annexin VeFITC/PI-based flow cytometry (reference value: 89.18 %); assay type: functional; settings: HepG2, 24 h, read-out: Activity
# HepG2 [15] = test: Induction of apoptosis in human HepG2 cells assessed as early apoptotic cells at 1 uM after 24 hrs by annexin VeFITC/PI-based flow cytometry (reference value: 3.28 %); assay type: functional
# HepG2 [16] = test: Induction of apoptosis in human HepG2 cells assessed as early apoptotic cells at 0.5 uM after 24 hrs by annexin VeFITC/PI-based flow cytometry (reference value: 3.28 %); assay type: functional
# HepG2 [17] = test: Induction of apoptosis in human HepG2 cells after 24 hrs by annexin VeFITC/PI-based flow cytometry; assay type: functional, cell-based
# HepG2 [18] = test: Induction of apoptosis in human HepG2 cells assessed as early apoptotic cells at 0.25 uM after 24 hrs by annexin VeFITC/PI-based flow cytometry (reference value: 3.28 %); assay type: functional
# HepG2 [19] = test: Induction of apoptosis in human HepG2 cells assessed as late apoptotic cells at 1 uM after 24 hrs by annexin VeFITC/PI-based flow cytometry (reference value: 6.84 %); assay type: functional
# HepG2 [20] = test: Induction of apoptosis in human HepG2 cells assessed as viable cells at 0.5 uM after 24 hrs by annexin VeFITC/PI-based flow cytometry (reference value: 89.18 %); assay type: functional; settings: HepG2, 24 h, read-out: Activity
SMILES,IC50 (HeLa) [µM],IC50 [1] [µM],IC50 (BGC-823) [µM],IC50 [2] [µM],IC50 (HepG2 [3]) [µM],further results
Brc1ccc(CSc2nnc(-c3cnccn3)n2-c2ccccc2)cc1,8.63,7.13,19.8,6.21,11.4,–
O=c1[nH]cc(F)c(=O)[nH]1 [FLUOROURACIL],3.25,–,–,2.41,1.3,–
Brc1ccc(CSc2nnc(-c3cnccn3)s2)cc1,12.4,1.24,25.2,1.47,0.78,Activity (HepG2 [4]): 1.72%; Activity (HepG2 [5]): 2.82%; Activity (HepG2 [6]): 24.02%; Activity (HepG2 [7]): 35.16%; Activity (HepG2 [8]): 3.62%; viability at 2 µM (HepG2 [9]): 44.5%; Activity (HepG2 [10]): 8.62%; Activity (HepG2 [11]): 17.54%; viability at 1 µM (HepG2 [12]): 50.3%; Activity (HepG2 [13]): 4.18%; viability at 0.25 µM (HepG2 [14]): 85.3%; Activity (HepG2 [15]): 14.96%; Activity (HepG2 [16]): 11.48%; Activity (HepG2 [17]): Dose-dependent effect; Activity (HepG2 [18]): 4.36%; Activity (HepG2 [19]): 30.6%; viability at 0.5 µM (HepG2 [20]): 60.9%
Fc1ccc(CSc2nnc(-c3cnccn3)o2)c(F)c1,26.7,–,33,19.3,14.4,–
c1ccc(CSc2nnc(-c3cnccn3)n2-c2ccccc2)cc1,35.6,–,> 50,15.4,17.1,–
Clc1cccc(CSc2nnc(-c3cnccn3)s2)c1,29.7,3.12,14.7,12.1,7.03,–
Clc1ccc(CSc2nnc(-c3cnccn3)o2)cc1,24.6,–,30,17.3,11.5,–
Clc1ccccc1CSc1nnc(-c2cnccn2)n1-c1ccccc1,> 50,–,34.7,18.1,18.8,–
Fc1ccc(CSc2nnc(-c3cnccn3)o2)cc1,41.6,17.1,> 50,22.7,16.5,–
Fc1cccc(F)c1CSc1nnc(-c2cnccn2)o1,> 50,–,> 50,23.8,17.1,–
Clc1cccc(CSc2nnc(-c3cnccn3)o2)c1,14.6,6.38,15.8,7.88,7.5,–
Clc1ccc(CSc2nnc(-c3cnccn3)n2-c2ccccc2)cc1,> 50,13.4,27.7,12.5,15.3,–
Fc1ccc(CSc2nnc(-c3cnccn3)s2)cc1,> 50,12.1,29.3,17.1,10.1,–
Clc1ccc(CSc2nnc(-c3cnccn3)s2)cc1,18.9,7.88,13.4,4.77,6.23,–
Clc1cccc(CSc2nnc(-c3cnccn3)n2-c2ccccc2)c1,13.5,–,20.3,6.61,19.6,–
Fc1ccccc1CSc1nnc(-c2cnccn2)n1-c1ccccc1,44.1,17.6,> 50,18.8,19.3,–
Fc1ccc(CSc2nnc(-c3cnccn3)n2-c2ccccc2)c(F)c1,12.5,–,17.8,4.65,10.4,–
Brc1cccc(CSc2nnc(-c3cnccn3)n2-c2ccccc2)c1,9.58,–,18.3,5.03,10.6,–

SMILES,IC50 (HeLa) [µM],IC50 [1] [µM],IC50 (BGC-823) [µM],IC50 [2] [µM],IC50 (HepG2 [3]) [µM],further results
Brc1ccc(CSc2nnc(-c3cnccn3)o2)cc1,21.6,–,25.7,14.4,13.2,–
Brc1ccccc1CSc1nnc(-c2cnccn2)s1,21.3,3.97,18.9,6.95,9.81,–
Fc1cccc(F)c1CSc1nnc(-c2cnccn2)n1-c1ccccc1,> 50,24.2,> 50,24.1,22.6,–
Fc1ccc(CSc2nnc(-c3cnccn3)s2)c(F)c1,20.9,–,14.5,5.18,9.63,–
Fc1ccc(CSc2nnc(-c3cnccn3)n2-c2ccccc2)cc1,7.3,15,27.2,4.12,10.1,–
Brc1ccccc1CSc1nnc(-c2cnccn2)n1-c1ccccc1,> 50,–,36.2,19.4,11.6,–
c1ccc(CSc2nnc(-c3cnccn3)s2)cc1,34.4,–,21.2,7.88,11.3,–
Fc1ccccc1CSc1nnc(-c2cnccn2)o1,25.3,–,18.2,16.8,12.5,–
Clc1ccccc1CSc1nnc(-c2cnccn2)s1,28.9,–,20.3,7.53,10.8,–
Fc1ccccc1CSc1nnc(-c2cnccn2)s1,32.7,–,18.4,6.77,9.52,–
Brc1ccccc1CSc1nnc(-c2cnccn2)o1,8.89,3.55,17.6,2.46,4.22,–
Clc1ccccc1CSc1nnc(-c2cnccn2)o1,23,–,27.7,15.1,12.3,–
Brc1cccc(CSc2nnc(-c3cnccn3)o2)c1,30.3,3.59,11.5,5.06,5.79,–
c1ccc(CSc2nnc(-c3cnccn3)o2)cc1,21.1,–,25,34,11.2,–
Fc1cccc(F)c1CSc1nnc(-c2cnccn2)s1,29.2,–,18.6,16.8,6.9,–
Brc1cccc(CSc2nnc(-c3cnccn3)s2)c1,5.43,1.54,16.7,5.26,1.79,–
CN[C@@H]1C[C@H]2O[C@@](C)([C@@H]1OC)n1c3ccccc3c3c4c(c5c6ccccc6n2c5c31)C(=O)NC4 [STAUROSPORINE],–,–,6.83,–,–,–
